According to ChEMBL document CHEMBL5096186, “Design, Synthesis, and Biological Evaluation of Novel Pyrimido[4,5-b]indole Derivatives Against Gram-Negative Multidrug-Resistant Pathogens” (J Med Chem, 2021):
pIC50: −log10 of the molar value. Converted amounts (≈) assume the structure as drawn.

Assays:
[1] = test system: Pseudomonas aeruginosa; test: Antibacterial activity against multidrug resistant Pseudomonas aeruginosa strains 15 1 to 3 assessed as reduction in bacterial growth incubated for 18 to 20 hrs by CLSI based microdilution method; type: functional; conditions: time 18-20 hrs
Procedure, shortened: (§1)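 Broth microdilution per CLSI. Compounds dissolved in DMSO (levofloxacin and meropenem in water) as 64 μg/mL stock, then serial twofold dilutions in broth giving 64 to 0.008 μg/mL. […] Clinical isolates tested as several strains per group; racemic GP-1 served as positive control; values given as MIC ranges.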

[2] = test system: Staphylococcus epidermidis; test: Antibacterial activity against methicillin-sensitive Staphylococcus epidermidis strains 15 1 to 4 assessed as reduction in bacterial growth incubated for 18 to 20 hrs by CLSI based microdilution method; type: functional; conditions: time 18-20 hrs; procedure, shortened: as §1
[3] = test system: Staphylococcus aureus; test: Antibacterial activity against methicillin-sensitive Staphylococcus aureus strains 15 1 to 4 assessed as reduction in bacterial growth incubated for 18 to 20 hrs by CLSI based microdilution method; type: functional; conditions: time 18-20 hrs; procedure, shortened: as §1
[4] = test system: Staphylococcus epidermidis; test: Antibacterial activity against methicillin-resistant Staphylococcus epidermidis strains 15 1 to 4 assessed as reduction in bacterial growth incubated for 18 to 20 hrs by CLSI based microdilution method; type: functional; conditions: time 18-20 hrs; procedure, shortened: as §1
[5] = test system: Staphylococcus aureus; test: Antibacterial activity against methicillin-resistant Staphylococcus aureus strains 15 1 to 4 assessed as reduction in bacterial growth incubated for 18 to 20 hrs by CLSI based microdilution method; type: functional; conditions: time 18-20 hrs; procedure, shortened: as §1
[6] = test system: Escherichia coli; test: Antibacterial activity against Escherichia coli ATCC 35218 strains 15 1 to 3 assessed as reduction in bacterial growth incubated for 18 to 20 hrs by CLSI based microdilution method; type: functional; conditions: time 18-20 hrs
Procedure, shortened: (§2)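 CLSI broth microdilution. Compounds in DMSO (levofloxacin and meropenem in water), serial twofold dilutions in broth, 64 to 0.008 μg/mL. […] Results reported as MIC ranges across strains.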

[7] = test system: Escherichia coli; test: Antibacterial activity against ESBL-producing Escherichia coli ATCC 35218 strains 15 1 to 3 assessed as reduction in bacterial growth incubated for 18 to 20 hrs by CLSI based microdilution method; type: functional; conditions: time 18-20 hrs; procedure, shortened: as §2
[8] = Metabolic stability in rat liver microsome assessed as elimination half life at 0.1 uM in presence of NADPH incubated upto 60 mins by LC-MS/MS analysis; type: ADME; conditions: liver microsomes, read-out: beta t1/2
Procedure, shortened: (§3)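 Compound at 0.1 μM final, in 0.01% DMSO with 0.005% BSA. Incubated with rat or human liver microsomes at 0.33 mg/mL in 0.1 M Tris-HCl, pH 7.4, with 5 mM MgCl₂ and 1 mM NADPH, at 37 °C. Samples at 0, 7, 17, 30 and 60 min quenched with cold methanol and analysed by LC-MS/MS. Half-life, Cl_int and MF% derived as previously described.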

[9] = test system: Escherichia coli; test: Antibacterial activity against ESBL-producing multidrug resistant Escherichia coli assessed as reduction in bacterial growth incubated for 18 to 20 hrs by CLSI based microdilution method; type: functional; conditions: time 18-20 hrs; procedure, shortened: as §1
[10] = test system: Pseudomonas aeruginosa; test: Antibacterial activity against wild type Pseudomonas aeruginosa ATCC 27853 assessed as reduction in bacterial growth incubated for 18 to 20 hrs by CLSI based microdilution method; type: functional; conditions: time 18-20 hrs; procedure, shortened: as §2
[11] = Metabolic stability in rat liver microsome assessed as intrinsic clearance at 0.1 uM in presence of NADPH incubated upto 60 mins by LC-MS/MS analysis; type: ADME; conditions: microsomes, 1 h; procedure, shortened: as §3
[12] = test system: Klebsiella pneumoniae; test: Antibacterial activity agains wild type Klebsiella pneumoniae ATCC BAA-1705 assessed as reduction in bacterial growth incubated for 18 to 20 hrs by CLSI based microdilution method; type: functional; conditions: time 18-20 hrs; procedure, shortened: as §2
[13] = molecular target: Voltage-gated inwardly rectifying potassium channel KCNH2 (Homo sapiens, UniProt Q12809); test: Inhibition of hERG potassium channel assessed as […] at -80 mV holding potential incubated for 120 seconds by whole cell-automated voltage clamp analysis assay; type: toxicity
Procedure, shortened: (§4)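 Automated whole-cell patch clamp, holding potential −80 mV. Voltage protocol applied every 20 s. Baseline set with external solution containing 0.1% DMSO and stabilised 3 min. Compound applied until steady state, at least 3 min, then washout. Maximum tested concentration 40 μM, or 3 μM for cisapride as positive control.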

[14] = test system: Acinetobacter baumannii; test: Antibacterial activity against wild type Acinetobacter baumannii NCTC 13304 assessed as reduction in bacterial growth incubated for 18 to 20 hrs by CLSI based microdilution method; type: functional; conditions: time 18-20 hrs; procedure, shortened: as §1
[15] = Metabolic stability in human liver microsome assessed as intrinsic clearance at 0.1 uM in presence of NADPH incubated upto 60 mins by LC-MS/MS analysis; type: ADME; conditions: microsomes, 1 h; procedure, shortened: as §3
[16] = test system: Pseudomonas aeruginosa; test: Antibacterial activity against IMP4-producing multidrug resistant Pseudomonas aeruginosa assessed as reduction in bacterial growth incubated for 18 to 20 hrs by CLSI based microdilution method; type: functional; conditions: time 18-20 hrs; procedure, shortened: as §1
[17] = test system: Acinetobacter baumannii; test: Antibacterial activity agains OXA23-producing multidrug resistant Acinetobacter baumannii assessed as reduction in bacterial growth incubated for 18 to 20 hrs by CLSI based microdilution method; type: functional; conditions: time 18-20 hrs; procedure, shortened: as §1
[18] = test system: Klebsiella pneumoniae; test: Antibacterial activity against KPC2-producing multidrug resistant Klebsiella pneumoniae assessed as reduction in bacterial growth incubated for 18 to 20 hrs by CLSI based microdilution method; type: functional; conditions: time 18-20 hrs; procedure, shortened: as §1
[19] = Metabolic stability in human liver microsome assessed as metabolic bioavailability at 0.1 uM in presence of NADPH incubated upto 60 mins by LC-MS/MS analysis; type: ADME; conditions: liver microsomes; procedure, shortened: as §3
[20] = Metabolic stability in human liver microsome assessed as elimination half life at 0.1 uM in presence of NADPH incubated upto 60 mins by LC-MS/MS analysis; type: ADME; conditions: liver microsomes, read-out: beta t1/2; procedure, shortened: as §3
[21] = test system: Escherichia coli; test: Antibacterial activity against multidrug resistant wild type Escherichia coli ATCC BAA-2340 assessed as reduction in bacterial growth incubated for 18 to 20 hrs by CLSI based microdilution method; type: functional; conditions: time 18-20 hrs; procedure, shortened: as §1
[22] = test system: Klebsiella pneumoniae; test: Antibacterial activity agains wild type Klebsiella pneumoniae ATCC BAA-2470 assessed as reduction in bacterial growth incubated for 18 to 20 hrs by CLSI based microdilution method; type: functional; conditions: time 18-20 hrs; procedure, shortened: as §1
[23] = test system: Escherichia coli; test: Antibacterial activity against multidrug resistant wild type Escherichia coli NCTC 13353 assessed as reduction in bacterial growth incubated for 18 to 20 hrs by CLSI based microdilution method; type: functional; conditions: time 18-20 hrs; procedure, shortened: as §1
[24] = molecular target: hERG (KCNH2) potassium channel (Homo sapiens, UniProt Q12809); test: Inhibition of hERG potassium channel assessed as maximum inhibition rate at 40 uM at -80 mV holding potential incubated for 120 seconds by whole cell-automated voltage clamp analysis assay relative to control; type: toxicity; conditions: time 120 sec; procedure, shortened: as §4
[25] = Metabolic stability in rat liver microsome assessed as metabolic bioavailability at 0.1 uM in presence of NADPH incubated upto 60 mins by LC-MS/MS analysis; type: ADME; conditions: liver microsomes; procedure, shortened: as §3
[26] = Clearance in Sprague-Dawley rat at 4 mg/kg, iv measured upto 24 hrs by LC-MS/MS analysis; type: ADME, organism-based; conditions: in vivo
Procedure, shortened: (§5)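 Male Sprague-Dawley rats, n = 3 per group, single intravenous dose. For 4 mg/kg: 180–280 g rats, vehicle 5% DMSO + 5% EtOH + 40% PEG300 + 50% saline, blood from the retrobulbar vein at 0.05–24 h. For 5 and 20 mg/kg: 180–300 g rats, vehicle 5% DMSO + 5% solutol + 90% saline, sampled at 0.083–24 h. Plasma quantified by LC/MS/MS. Parameters from mean plasma concentration by noncompartmental analysis; values are mean ± standard deviation.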

[27] = MRT in Sprague-Dawley rat at 4 mg/kg, iv measured upto 24 hrs by LC-MS/MS analysis; type: ADME, organism-based; conditions: in vivo; procedure, shortened: as §5
[28] = Elimination half life in Sprague-Dawley rat at 4 mg/kg, iv measured upto 24 hrs by LC-MS/MS analysis; type: ADME, organism-based; conditions: in vivo, read-out: beta t1/2 (converted); procedure, shortened: as §5
[29] = AUC (0 to infinity) in Sprague-Dawley rat at 4 mg/kg, iv measured upto 24 hrs by LC-MS/MS analysis; type: ADME, organism-based; design: time < 24 hrs, dose 4 mg/kg, route iv; conditions: in vivo; procedure, shortened: as §5
[30] = Volume of distribution at the steady state in Sprague-Dawley rat at 4 mg/kg, iv measured upto 24 hrs by LC-MS/MS analysis; type: ADME, organism-based; conditions: in vivo, read-out: Vdss; procedure, shortened: as §5

Voltage-gated inwardly rectifying potassium channel KCNH2, sequence (Q12809 whole entry): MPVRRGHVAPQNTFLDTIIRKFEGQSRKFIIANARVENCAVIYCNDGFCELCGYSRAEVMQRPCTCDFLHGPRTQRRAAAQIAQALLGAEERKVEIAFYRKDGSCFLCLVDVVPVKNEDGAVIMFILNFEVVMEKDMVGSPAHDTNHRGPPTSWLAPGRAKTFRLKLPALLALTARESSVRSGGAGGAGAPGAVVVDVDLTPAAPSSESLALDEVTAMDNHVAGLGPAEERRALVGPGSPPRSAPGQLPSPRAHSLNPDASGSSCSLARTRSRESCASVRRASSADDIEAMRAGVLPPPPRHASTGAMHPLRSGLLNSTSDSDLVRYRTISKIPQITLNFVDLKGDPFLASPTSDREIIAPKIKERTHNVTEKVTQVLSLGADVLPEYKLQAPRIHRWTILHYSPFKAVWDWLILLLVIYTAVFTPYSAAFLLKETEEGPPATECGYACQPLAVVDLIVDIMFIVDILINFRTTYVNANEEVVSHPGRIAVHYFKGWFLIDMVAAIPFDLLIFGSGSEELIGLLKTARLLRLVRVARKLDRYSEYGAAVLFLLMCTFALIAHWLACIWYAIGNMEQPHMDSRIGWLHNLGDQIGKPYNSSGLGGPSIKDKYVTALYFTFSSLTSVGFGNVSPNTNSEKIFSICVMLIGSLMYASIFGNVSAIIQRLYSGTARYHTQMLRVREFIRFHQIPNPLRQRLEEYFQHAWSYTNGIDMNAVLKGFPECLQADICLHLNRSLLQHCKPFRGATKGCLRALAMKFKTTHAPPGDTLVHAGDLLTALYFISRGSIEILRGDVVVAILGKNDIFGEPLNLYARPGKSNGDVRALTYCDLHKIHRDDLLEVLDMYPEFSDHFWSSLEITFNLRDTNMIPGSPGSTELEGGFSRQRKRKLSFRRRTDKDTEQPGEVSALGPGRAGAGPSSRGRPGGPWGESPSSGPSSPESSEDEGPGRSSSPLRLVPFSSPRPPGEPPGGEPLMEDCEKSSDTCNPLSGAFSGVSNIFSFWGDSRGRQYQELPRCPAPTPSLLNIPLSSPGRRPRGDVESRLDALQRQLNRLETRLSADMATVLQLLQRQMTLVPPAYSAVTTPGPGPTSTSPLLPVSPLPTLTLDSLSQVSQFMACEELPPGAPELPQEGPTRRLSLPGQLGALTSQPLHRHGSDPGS
hERG (KCNH2) potassium channel, sequence (Q12809 whole entry): as above

Compound | MIC [1] [µg/mL] | MIC [2] [µg/mL] | MIC [3] [µg/mL] | MIC [4] [µg/mL] | MIC [5] [µg/mL] | MIC [6] [µg/mL] | MIC [7] [µg/mL] | MIC [9] [µg/mL] | MIC [10] [µg/mL] | MIC [12] [µg/mL] | MIC [14] [µg/mL] | MIC [16] [µg/mL] | MIC [17] [µg/mL] | MIC [18] [µg/mL] | MIC [21] [µg/mL] | MIC [22] [µg/mL] | MIC [23] [µg/mL] | further results
CCC(CN)=C1CN(c2nc(N)nc3[nH]c4c(NC)cc(F)cc4c23)C1 | ≥ 16 | 2 (≈ 5.63 µM) | > 4 | 4 (≈ 11.3 µM) | 4 (≈ 11.3 µM) | 2 (≈ 5.63 µM) | 4 (≈ 11.3 µM) |  |  |  |  |  |  |  |  |  |  | 
CCC(CN)=C1CN(c2nc(Oc3cnc(CO)nc3)nc3[nH]c4c(NC)cc(F)cc4c23)C1 | > 4 | < 0.008 | < 0.008 |  |  | 0.25 (≈ 0.538 µM) | 0.5 (≈ 1.08 µM) | 1 (≈ 2.15 µM) | 4 (≈ 8.61 µM) | 8 (≈ 17.2 µM) | 1 (≈ 2.15 µM) | > 8 | 1 (≈ 2.15 µM) | 4 (≈ 8.61 µM) | 1 (≈ 2.15 µM) | 2 (≈ 4.31 µM) | 0.5 (≈ 1.08 µM) | half-life at 0.1 µM [8]: 11.9 min; CLH [11]: 176.4 mL/min/g; pIC50 [13]: < 4.40; CLH [15]: 36.3 mL/min/g; Fh at 1 h, 0.1 µM [19]: 35%; half-life at 0.1 µM [20]: 57.8 min; inhibition at 2 min, 40 µM [24]: 30.9%; Fh at 1 h, 0.1 µM [25]: 20.1%
CNc1cc(F)cc2c1[nH]c1nc(Oc3cnc(C)nc3)nc(N3CCC(=CCN)CC3)c12 | ≥ 16 | 0.25 (≈ 0.557 µM) | 1 (≈ 2.23 µM) | 0.25 (≈ 0.557 µM) | 0.5 (≈ 1.11 µM) | > 2 | 8 (≈ 17.8 µM) |  |  |  |  |  |  |  |  |  |  | 
CCC(CO)=C1CN(c2nc(Oc3cnc(C)nc3)nc3[nH]c4c(NC)cc(F)c(F)c4c23)C1 | > 8 | < 0.03 | < 0.03 |  |  | 32 (≈ 68.5 µM) | 0.25 (≈ 0.535 µM) |  |  |  |  |  |  |  |  |  |  | clearance [26]: 141 mL/min/kg; MRT [27]: 498 min; half-life [28]: 390 min; AUC(0-inf) [29]: 517 ng·h/mL; Vd [30]: 68.4 L/kg
CCC(CN)=C1CN(c2nc(Oc3ccc4c(c3)C(=O)NC4)nc3[nH]c4c(NC)cc(F)cc4c23)C1 | 16 (≈ 32.8 µM) | 0.06 (≈ 0.123 µM) | 0.5 (≈ 1.03 µM) | 0.06 (≈ 0.123 µM) | 0.5 (≈ 1.03 µM) | > 8 | 8 (≈ 16.4 µM) |  |  |  |  |  |  |  |  |  |  | 
C[C@H]1COc2c(N3CCN(C)CC3)c(F)cc3c(=O)c(C(=O)O)cn1c23.C[C@H]1COc2c(N3CCN(C)CC3)c(F)cc3c(=O)c(C(=O)O)cn1c23.O [LEVOFLOXACIN] | 0.5 | 0.125 | 0.25 | > 4 | 16 | ≤ 0.03 |  | 8 | 2 | 64 | 4 | 4 | 4 | ≥ 32 | 4 | 16 | 32 | 
CNc1cc(F)cc2c1[nH]c1nc(Oc3cnc(C)nc3)nc(N3CC(=C(CN)C(C)C)C3)c12 | 1 (≈ 2.16 µM) | < 0.008 | < 0.008 |  |  | 0.03 (≈ 0.0649 µM) | 0.125 (≈ 0.27 µM) | 1 (≈ 2.16 µM) | 2 (≈ 4.32 µM) | 4 (≈ 8.65 µM) | 0.5 (≈ 1.08 µM) | 4 (≈ 8.65 µM) | 0.5 (≈ 1.08 µM) | 2 (≈ 4.32 µM) | 0.5 (≈ 1.08 µM) | 2 (≈ 4.32 µM) | 0.5 (≈ 1.08 µM) | half-life at 0.1 µM [8]: 17.8 min; CLH [11]: 118.3 mL/min/g; pIC50 [13]: < 4.40; CLH [15]: 55.2 mL/min/g; Fh at 1 h, 0.1 µM [19]: 26.2%; half-life at 0.1 µM [20]: 38 min; inhibition at 2 min, 40 µM [24]: 26.5%; Fh at 1 h, 0.1 µM [25]: 27.3%
